pIC50: −log10 of the molar value. Activity calls are given as the source filed them. The rule behind the calls is not given here.
Key:
Pediococcus [1] = test: Antibacterial activity against chlorguanide triazine-resistant Pediococcus cerevisiae ATCC 808 assessed as reduction in growth in presence of 0.001 ug/ml folinic acid; assay type: functional
Summary of the method: (§1)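 Folate-requiring strains grown in medium with folic acid, 0.002 µg/ml for S. faecium and 0.001 µg/ml for L. casei; P. cerevisiae given folinic acid, 0.001 µg/ml. Resistant substrains came from serial transfer in rising chlorguanide triazine, and the most resistant were used. Compounds tested up to 1000 µg/ml, or 100 µg/ml when supply was limited. Growth read as Klett turbidity; IC50 is the µM concentration giving 50% growth inhibition.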

Lacticaseibacillus casei [2] = test: Antibacterial activity against sensitive Lactobacillus casei ATCC 7469 assessed as reduction in growth in presence of 0.001 ug/ml folic acid; assay type: functional, organism-based
Summary of the method: (§2)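 Folate-requiring strains in the medium of the earlier assay method. Folic acid was 0.002 μg/ml for S. faecium and 0.001 μg/ml for L. casei. Turbidity read on a Klett-Summerson colorimeter. IC50 is the micromolar concentration reducing growth to 50% of control. Top concentration was 1000 μg/ml, or 100 μg/ml if supply was limited.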

Escherichia coli [3] = test: Antibacterial activity against sensitive Escherichia coli ATCC 10536 assessed as reduction in growth; assay type: functional, organism-based
Summary of the method: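 Growth inhibition in Sahyun et al. medium plus 0.6% acid-hydrolyzed casein. Growth read as turbidity on a Klett-Summerson photoelectric colorimeter. IC50 is the micromolar concentration giving 50% growth inhibition. Top concentration was 1000 μg/ml, or 100 μg/ml when compound was limited.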

Pediococcus [4] = test: Antibacterial activity against sensitive Pediococcus cerevisiae ATCC 808 assessed as reduction in growth in presence of 0.001 ug/ml folinic acid; assay type: functional
Summary of the method: (§3)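 P. cerevisiae grown with folinic acid at 0.001 μg/ml in the earlier-described medium. Turbidity read on a Klett-Summerson colorimeter. IC50 is the micromolar concentration reducing growth to 50% of control. Top concentration was 1000 μg/ml, or 100 μg/ml when supply was limited.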

Enterococcus faecium [5] = test: Fold increase in resistance, ratio of IC50 for chlorguanide triazine-resistant Streptococcus faecium ATCC 8043 to IC50 for sensitive Streptococcus faecium ATCC 8043; assay type: functional
Summary of the method: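 Resistant S. faecium substrain raised by serial transfer in increasing chlorguanide triazine. IC50 (µM, 50% growth inhibition by turbidity) was found for resistant and parent strains in folic acid (0.002 µg/ml) medium. Fold increase taken as IC50 resistant / IC50 sensitive.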

Escherichia coli [6] = test: Antibacterial activity against sensitive Escherichia coli ATCC 10536 assessed as reduction in growth in presence of p-aminobenzoic acid; assay type: functional, organism-based
Summary of the method: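 Reversal test. Drug inhibition was challenged with PABA in Sahyun et al. medium plus 0.6% acid-hydrolyzed casein. Growth read as turbidity on a Klett-Summerson colorimeter. Scored as reversal or nonreversal of the drug inhibition.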

Enterococcus faecium [7] = test: Antibacterial activity against chlorguanide triazine-resistant Streptococcus faecium ATCC 8043 assessed as reduction in growth in presence of 0.002 ug/ml folic acid; assay type: functional, organism-based; summary of the method: as §1
Enterococcus faecium [8] = test: Antibacterial activity against sensitive Streptococcus faecium ATCC 8043 assessed as reduction in growth in presence of 0.002 ug/ml folic acid; assay type: functional, organism-based; summary of the method: as §2
Pediococcus [9] = test: Fold increase in resistance, ratio of IC50 for chlorguanide triazine-resistant Pediococcus cerevisiae ATCC 808 to IC50 for sensitive Pediococcus cerevisiae ATCC 808; assay type: functional
Summary of the method: (§4)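 Resistant substrains were made by serial transfer in rising concentrations of cycloguanil, and the most resistant isolate of each organism was used. Both strains were assayed turbidimetrically under identical conditions. FIR = IC50 of the resistant strain divided by IC50 of the sensitive parent.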

[10] = Antibacterial activity against sensitive Pediococcus cerevisiae ATCC 808 assessed as reduction; assay type: functional; summary of the method: as §3
[11] = Antibacterial activity against chlorguanide triazine-resistant Pediococcus cerevisiae ATCC 808 assessed as reduction in growth; assay type: functional; summary of the method: as §1
Lacticaseibacillus casei [12] = test: Antibacterial activity against sensitive Lactobacillus casei ATCC 7469 assessed as reduction; assay type: functional, organism-based; summary of the method: as §1
Lacticaseibacillus casei [13] = test: Antibacterial activity against chlorguanide triazine-resistant Lactobacillus casei ATCC 7469 assessed as reduction in growth in presence of 0.001 ug/ml folic acid; assay type: functional, organism-based; summary of the method: as §1
Plasmodium berghei [14] = test: Antimalarial activity against Plasmodium berghei infected in sc dosed mouse assessed as dose required to survivors for period of 60 days; assay type: functional
Summary of the method: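 Mice infected with a blood-induced P. berghei inoculum were given one subcutaneous dose in peanut oil. Survivors at 60 days counted as cured. The minimum curative dose is the lowest dose that cured any mouse.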

Enterococcus faecium [15] = test: Antibacterial activity against chlorguanide triazine-resistant Streptococcus faecium ATCC 8043 assessed as reduction in growth; assay type: functional, organism-based; summary of the method: as §1
Lacticaseibacillus casei [16] = test: Fold increase in resistance, ratio of IC50 for chlorguanide triazine-resistant Lactobacillus casei ATCC 7469 to IC50 for sensitive Lactobacillus casei ATCC 7469; assay type: functional; summary of the method: as §4
Enterococcus faecium [17] = test: Antibacterial activity against sensitive Streptococcus faecium ATCC 8043 assessed as reduction in growth; assay type: functional, organism-based; summary of the method: as §1
Plasmodium berghei [18] = test: Antimalarial activity against Plasmodium berghei infected in sc dosed mouse assessed as active dose required to increase of 100% in mean survival time; assay type: functional; details: read-out: MED
Summary of the method: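 Mice received a standard blood-induced P. berghei inoculum and were then treated with one subcutaneous dose of compound suspended in peanut oil. The minimum active dose is the lowest dose that raised mean survival time by 100%.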

Lacticaseibacillus casei [19] = test: Antibacterial activity against chlorguanide triazine-resistant Lactobacillus casei ATCC 7469 assessed as reduction in growth; assay type: functional, organism-based; summary of the method: as §1

SMILES	inhibition (Pediococcus [1])	inhibition (Lacticaseibacillus casei [2])	pIC50 (Escherichia coli [3])	inhibition (Pediococcus [4])	Ratio IC50 (Enterococcus faecium [5])	inhibition (Escherichia coli [6])	inhibition (Enterococcus faecium [7])	inhibition (Enterococcus faecium [8])	Ratio IC50 (Pediococcus [9])	pIC50 [10]	pIC50 [11]	pIC50 (Lacticaseibacillus casei [12])	inhibition (Lacticaseibacillus casei [13])	MCD (Plasmodium berghei [14]) [mg/kg]	pIC50 (Enterococcus faecium [15])	Ratio IC50 (Lacticaseibacillus casei [16])	pIC50 (Enterococcus faecium [17])	minimal effective dose (Plasmodium berghei [18]) [mg/kg]	pIC50 (Lacticaseibacillus casei [19])
Nc1nc(N)c2cc(S(=O)(=O)c3ccc4ccccc4c3)ccc2n1	inactive	inactive	> 6.70	inactive	40	Active	inactive	inactive	25	8.70	7.30	7.40	inactive	1.25	7.10	0.23	8.70	0.63	8.05
Nc1nc(N)c2cc(SCc3ccc(Cl)cc3)ccc2n1	inactive	inactive	5.54	inactive	25	Active	inactive	inactive	28	7.30	5.85	6.70	inactive	640	6.00	0.2	7.40	320	7.40
CCN1CCCC(Nc2cc(C)nc(NC(=N)Nc3ccc(Cl)c(Cl)c3)n2)C1 (configuration not stated)	Active	Active	4.07	Active	0.53	Active	Active	Active	1	4.49	4.41	4.19	Active	40	3.92	0.85	3.64	20	4.25
Nc1nc(N)c2cc(NCc3ccc(Cl)c(Cl)c3)ccc2n1	inactive	inactive	4.48	inactive	330	Active	inactive	inactive	3.5	6.70	6.15	6.40	inactive	80	5.70	0.08	8.22	20	7.52
N=C(N)N/N=C(\c1ccc(F)cc1)c1ccc(C(F)(F)F)cc1	Active	Active	4.77	Active	0.6	Active	Active	Active	1	4.66	4.68	4.51	Active	160	4.46	1	4.19	40	4.52
Nc1nc(N)c2cc(Oc3cc(Cl)cc(Cl)c3)ccc2n1	inactive	inactive	5.70	inactive	144	Active	inactive	inactive	11.7	6.92	5.85	6.60	inactive	640	5.89	0.16	8.05	320	7.40
CCc1nc(N)nc(N)c1-c1ccc(Cl)cc1 [PYRIMETHAMINE]	inactive	inactive	4.12	inactive	1300	Active	inactive	inactive	3	5.40	4.92	5.29	inactive	40	4.98	0.05	8.10	10	6.62
ClC(Cl)(Cl)c1ccc(C(Cl)(Cl)Cl)cc1	Active	Active	3.58	Active	1	Active	Active	Active	2	3.02	2.70	3.00	Active	640	2.72	1	2.70	640	3.00

Source: ChEMBL document CHEMBL3272032, “Antifolate studies. Activities of 40 potential antimalarial compounds against sensitive and chlorguanide triazine resistant strains of folate-requiring bacteria and Escherichia coli” (J Med Chem, 1977)
